# Test results reported in publication PMC8992017 (Journal of medicinal chemistry, 2019).
# “Also recorded” adds a separate entry of the source.
# Experiments:
# [1] = test system: NF-κB; test: NF-κB activation in THP1-Blue NF-κB reporter cells; assay type: cell-based; conditions: compound 5 μM + LPS, compared with compound 1
# Procedure, shortened: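 THP1-Blue NF-κB cells at 10^5/well in RPMI with 10% FBS, pen/strep and Normocin. Test compound (1 mM DMSO stock) was diluted into LPS medium, giving final 5 μM compound ([…]), with LPS co-added. After 20 h, supernatant SEAP was measured colorimetrically with QuantiBlue at 630 nm. Two-point normalized: reference sulfonamide + LPS = 200%, LPS alone = 100%; mean ± SEM.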
# [2] = test system: ISRE; test: ISRE activity in ISRE-bla THP-1 reporter cells; assay type: cell-based; conditions: compound 5 μM + IFN-α, compared with compound 1
# Procedure, shortened: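 ISRE-bla THP-1 cells at 5×10^4/well in RPMI with 10% dialyzed FBS, 0.1 mM non-essential amino acids, 1 mM pyruvate and pen/strep. Test compound (1 mM DMSO stock) was diluted in IFN-α medium, giving final 5 μM compound ([…]) and final 100 U/mL IFN-α. Incubation 16 h, then CCF4-AM FRET substrate 3 h at RT in the dark. Excitation 405 nm; background-subtracted 465/535 nm emission ratio. Two-point normalized: reference sulfonamide + IFN-α = 200%, IFN-α alone = 100%; mean ± SEM.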
compound,measurement,setting,value
"CCOc1ccc(S(=O)(=O)Nc2cc(OC)c(Cl)c(OC)c2)cc1 [Compound 8, N-(4-chloro-3,5-dimethoxyphenyl)-4-ethoxybenzenesulfonamide]",NF-κB activity (in words),[1],complete loss of activity
same,ISRE activity (in words),[2],complete loss of activity; also recorded: slightly skewed ISRE activity
"CCOc1ccc(NS(=O)(=O)c2cc(OC)c(Cl)cc2OC)cc1 [Compound 31, 4-Chloro-N-(4-ethoxyphenyl)-2,5-dimethoxybenzenesulfonamide]",NF-κB activity (in words),[1],inactivity
same,ISRE activity (in words),[2],inactivity
"CCOc1ccc(S(=O)(=O)Nc2cc(OC)ccc2OC)cc1 [Compound 6, N-(2,5-dimethoxyphenyl)-4-ethoxybenzenesulfonamide]",NF-κB activity (in words),[1],retained activity
same,ISRE activity (in words),[2],retained activity
"CCOc1ccc(S(=O)(=O)N(CC(C)C)c2cc(OC)c(Cl)cc2OC)cc1 [Compound 41, N-(4-chloro-2,5-dimethoxyphenyl)-4-ethoxy-N-isobutylbenzenesulfonamide]",NF-κB activity (in words),[1],regained the activity
same,ISRE activity (in words),[2],regained the activity
"CCOc1ccc(S(=O)(=O)Nc2cc(OC)c([N+](=O)[O-])cc2OC)cc1 [Compound 9, N-(2,5-dimethoxy-4-nitrophenyl)-4-ethoxybenzenesulfonamide]",ISRE activity (in words),[2],inactive
"CCOc1ccc(S(=O)(=O)Nc2cc(OC)c(N=[N+]=[N-])cc2OC)cc1 [Compound 59, N-(4-azido-2,5-dimethoxyphenyl)-4-ethoxybenzenesulfonamide]",NF-κB activity (in words),[1],potent
same,ISRE activity (in words),[2],potent
"COc1cc(NS(=O)(=O)c2ccc(CN)cc2)c(OC)cc1Cl [Compound 21, 4-(aminomethyl)-N-(4-chloro-2,5-dimethoxyphenyl)benzenesulfonamide]",NF-κB activity (in words),[1],either weakly active or completely inactive
same,ISRE activity (in words),[2],either weakly active or completely inactive
"CCOc1ccc(S(=O)(=O)N(CCCNC(=O)CCCCCNC(=O)c2ccc3c(c2)C(=O)OC32c3ccc(O)cc3Oc3cc(O)ccc32)c2cc(OC)c(Cl)cc2OC)cc1 [Compound 56, N-(6-((3-((N-(4-chloro-2,5-dimethoxyphenyl)-4-ethoxyphenyl)sulfonamido)propyl)amino)-6-oxohexyl)-3’,6’-dihydroxy-3-oxo-3H-spiro[isobenzofuran-1,9’-xanthene]-5-carboxamide]",NF-κB activity (in words),[1],completely inactive
same,ISRE activity (in words),[2],completely inactive
"COc1cc(NS(=O)(=O)c2ccc([N+](=O)[O-])cc2)c(OC)cc1Cl [Compound 17, N-(4-chloro-2,5-dimethoxyphenyl)-4-nitrobenzenesulfonamide]",NF-κB activity (in words),[1],either weakly active or completely inactive
same,ISRE activity (in words),[2],either weakly active or completely inactive
"3-Bromo-N-(4-chloro-2,5-dimethoxyphenyl)-4-ethoxybenzenesulfonamide [Compound 25]",NF-κB activity (in words),[1],inactive
same,ISRE activity (in words),[2],inactive
"COc1ccc(S(=O)(=O)Nc2cc(OC)c(Cl)cc2OC)cc1N [Compound 60, 3-Amino-N-(4-chloro-2,5-dimethoxyphenyl)-4-methoxybenzenesulfonamide]",NF-κB activity (in words),[1],resurgence of activity
same,ISRE activity (in words),[2],resurgence of activity
"COc1cc(NS(=O)(=O)c2ccc(O)cc2)c(OC)cc1Cl [Compound 11, N-(4-chloro-2,5-dimethoxyphenyl)-4-hydroxybenzenesulfonamide]",NF-κB activity (in words),[1],not tolerated
same,ISRE activity (in words),[2],not tolerated
"COc1ccc(S(=O)(=O)Nc2cc(OC)c(Cl)cc2OC)cc1 [Compound 12, N-(4-chloro-2,5-dimethoxyphenyl)-4-methoxybenzenesulfonamide]",NF-κB activity (in words),[1],tolerated
same,ISRE activity (in words),[2],tolerated
"C#CCN(c1cc(OC)c(N=[N+]=[N-])cc1OC)S(=O)(=O)c1ccc(OCC)cc1 [Compound 62, N-(4-azido-2,5-dimethoxyphenyl)-4-ethoxy-N-(prop-2-yn-1-yl)benzenesulfonamide]",NF-κB activity (in words),[1],very potent
same,ISRE activity (in words),[2],very potent
"C#CCOCCOCCOCCN(c1cc(OC)c(Cl)cc1OC)S(=O)(=O)c1ccc(OCC)cc1 [Compound 45, N-(4-chloro-2,5-dimethoxyphenyl)-4-ethoxy-N-(2-(2-(2-(prop-2-yn-1yloxy)ethoxy)ethoxy)ethyl)benzenesulfonamide]",NF-κB activity (in words),[1],too long to retain activity
same,ISRE activity (in words),[2],too long to retain activity
"C#CCCCN(c1cc(OC)c(Cl)cc1OC)S(=O)(=O)c1ccc(OCC)cc1 [Compound 44, N-(4-chloro-2,5-dimethoxyphenyl)-4-ethoxy-N-(pent-4-yn-1-yl)benzenesulfonamide]",NF-κB activity (in words),[1],retained activity almost equivalent to that of compound 1
same,ISRE activity (in words),[2],retained activity almost equivalent to that of compound 1
"C#CCCN(c1cc(OC)c(Cl)cc1OC)S(=O)(=O)c1ccc(OCC)cc1 [Compound 43, N-(but-3-yn-1-yl)-N-(4-chloro-2,5-dimethoxyphenyl)-4-ethoxybenzenesulfonamide]",NF-κB activity (in words),[1],retained activity almost equivalent to that of compound 1
same,ISRE activity (in words),[2],retained activity almost equivalent to that of compound 1
"COc1cc(NS(=O)(=O)c2ccc(Oc3ccccc3)cc2)c(OC)cc1Cl [Compound 22, N-(4-chloro-2,5-dimethoxyphenyl)-4-phenoxybenzenesulfonamide]",ISRE activity (in words),[2],inactive
"CCOc1ccc(S(=O)(=O)N(CCCNC(=O)CCCC[C@H]2SC[C@H]3NC(=O)N[C@H]32)c2cc(OC)c(N=[N+]=[N-])cc2OC)cc1 [Compound 64, N-(3-((N-(4-azido-2,5-dimethoxyphenyl)-4-ethoxyphenyl)sulfonamido)propyl)-5((3aR,4R,6aS)-2-oxohexahydro-1H-thieno[3,4-d]imidazol-4-yl)pentanamide]",NF-κB activity (in words),[1],relatively weak activity
same,ISRE activity (in words),[2],relatively weak activity
"C#CCOc1ccc(S(=O)(=O)Nc2cc(OC)c(Cl)cc2OC)cc1 [Compound 15, N-(4-chloro-2,5-dimethoxyphenyl)-4-(prop-2-yn-1-yloxy)benzenesulfonamide]",NF-κB activity (in words),[1],inactive
same,ISRE activity (in words),[2],inactive
"CCOC(=O)c1ccc(S(=O)(=O)Nc2cc(OC)c(Cl)cc2OC)cc1 [Compound 29, Ethyl 4-(N-(4-chloro-2,5-dimethoxyphenyl)sulfamoyl)benzoate]",NF-κB activity (in words),[1],retained partial activity
same,ISRE activity (in words),[2],retained partial activity
"CCOc1ccc(S(=O)(=O)N(CCCC(=O)O)c2cc(OC)c(Cl)cc2OC)cc1 [Compound 53, 4-((N-(4-chloro-2,5-dimethoxyphenyl)-4-ethoxyphenyl)sulfonamido)butanoic acid]",NF-κB activity (in words),[1],retaining the NF-κB activity
same,ISRE activity (in words),[2],reduction in ISRE activity
"COc1cc(NS(=O)(=O)c2ccc(OC)c(N=[N+]=[N-])c2)c(OC)cc1Cl [Compound 61, 3-Azido-N-(4-chloro-2,5-dimethoxyphenyl)-4-methoxybenzenesulfonamide]",ISRE activity (in words),[2],inactive
"CCOC(=O)CCCN(c1cc(OC)c(Cl)cc1OC)S(=O)(=O)c1ccc(OCC)cc1 [Compound 50, Ethyl 4-((N-(4-chloro-2,5-dimethoxyphenyl)-4-ethoxyphenyl)sulfonamido)butanoate]",NF-κB activity (in words),[1],retained dual NF-κB and ISRE activities
same,ISRE activity (in words),[2],retained dual NF-κB and ISRE activities
"CCOc1ccc(S(=O)(=O)N(CCc2ccccc2)c2cc(OC)c(Cl)cc2OC)cc1 [Compound 47, N-(4-chloro-2,5-dimethoxyphenyl)-4-ethoxy-N-phenethylbenzenesulfonamide]",NF-κB activity (in words),[1],potent analogs
same,ISRE activity (in words),[2],potent analogs
"COc1cc(NS(=O)(=O)c2ccc(CNC(=O)OC(C)(C)C)cc2)c(OC)cc1Cl [Compound 20, tert-butyl (4-(N-(4-chloro-2,5-dimethoxyphenyl)sulfamoyl)benzyl)carbamate]",NF-κB activity (in words),[1],either weakly active or completely inactive
same,ISRE activity (in words),[2],either weakly active or completely inactive
"COC(=O)c1ccc(S(=O)(=O)Nc2cc(OC)c(Cl)cc2OC)cc1 [Compound 26, Methyl 4-(N-(4-chloro-2,5-dimethoxyphenyl)sulfamoyl)benzoate]",ISRE activity (in words),[2],active
"CCCOc1ccc(S(=O)(=O)Nc2cc(OC)c(Cl)cc2OC)cc1 [Compound 13, N-(4-chloro-2,5-dimethoxyphenyl)-4-propoxybenzenesulfonamide]",NF-κB activity (in words),[1],weakly active
same,ISRE activity (in words),[2],weakly active
"CCOc1ccc(S(=O)(=O)Nc2cc(OC)c(N)cc2OC)cc1 [Compound 10, N-(4-amino-2,5-dimethoxyphenyl)-4-ethoxybenzenesulfonamide]",ISRE activity (in words),[2],inactive
